In PMC5845419 (RMD Open, 2018):
“Also recorded” adds a separate entry of the source. Read-outs that look alike come from different tables or passages of the source.

Tests used:
[1] = type: in vivo, human
In short: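 Adults with gout, open-label, randomised by incomplete block design; 7-day treatment periods, oral dosing ~30 min after standardised breakfast. Serial plasma samples on days 7–35 and timed total-catch urine (1-hour rising to 2- or 10-hour intervals) with scheduled water intake. Plasma by protein precipitation, urine diluted with water; LC-MS/MS. Mixed-effects model (treatment fixed, subject random); geometric means.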

[2] = single oral 10 mg dose, healthy volunteers; cited from earlier work
[3] = Safety and tolerability, phase IIa study in adults with gout; type: in vivo, human; details: all dose combinations of verinurad (2.5–20 mg) and allopurinol 300 mg once daily
serum urate (sUA) = experiment: Serum urate; type: in vivo, human; details: 7 days, adults with gout
In short: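 Adults with gout, 7-day periods; second dose of twice-daily regimen given after evening meal ~10 hours after first. Serum sampled at preset intervals on baseline (day −1) and days 7–35; non-ULT subjects started colchicine ~day −7. Emax as maximum per cent sUA change from baseline; mixed-effects model (sequence, treatment fixed; subject random; baseline covariate) giving least-squares means.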

[4] = allopurinol 600 mg once daily vs 300 mg twice daily
[5] = verinurad 2.5 mg + allopurinol 300 mg once daily
[6] = verinurad 20 mg + allopurinol 300 mg once daily

With O=c1[nH]c(=O)c2c[nH]nc2[nH]1 [oxypurinol] the “least-squares geometric mean ratio (90% CI), oxypurinol Cmax” value [1, 4] was 122 (103 to 146).
For CC(C)(Sc1ccncc1-c1ccc(C#N)c2ccccc12)C(=O)O [verinurad], the “fraction of dose absorbed” value [2] is given as ~ 64%, the “median time to maximum observed plasma concentration (Tmax)” value [2] is given as 0.5 h and the terminal half-life [2] is given as 15 h. The tolerability [3] was “generally well tolerated”, the tolerability ([3]; listed as Verinurad) was “well tolerated” and the Tmax ([1]; human, plasma, oral, median Tmax, range across verinurad doses 2.5–20 mg in combination with allopurinol 300 mg once daily) was 3 to 3.97 h. For the same compound, the “Ae0–24 (amount excreted in urine)” value [1, 5] was 17.8 µg, the “Ae0–24 (amount excreted in urine)” value [1, 6] was 165 µg and the “effect of verinurad on plasma PK of allopurinol” value ([1]; verinurad 2.5–20 mg + allopurinol 300 mg once daily) was “no effect; also recorded: did not affect”. The “least-squares mean Emax (maximum per cent decrease in sUA from baseline)” value (serum urate (sUA); [5]) was 47%, the “least-squares mean Emax (maximum per cent decrease in sUA from baseline)” value (serum urate (sUA); verinurad 5 mg + allopurinol 300 mg once daily) was 59% and the “least-squares mean Emax (maximum per cent decrease in sUA from baseline)” value (serum urate (sUA); verinurad 7.5 mg + allopurinol 300 mg once daily) was 60%. The “least-squares mean Emax (maximum per cent decrease in sUA from baseline)” value (serum urate (sUA); verinurad 10 mg + allopurinol 300 mg once daily) was 67%, the “least-squares mean Emax (maximum per cent decrease in sUA from baseline)” value (serum urate (sUA); verinurad 15 mg + allopurinol 300 mg once daily) was 68% and the “least-squares mean Emax (maximum per cent decrease in sUA from baseline)” value (serum urate (sUA); [6]) was 74%.
With Oc1ncnc2[nH]ncc12 [allopurinol, reference compound] the “least-squares geometric mean ratio (90% CI), allopurinol Cmax” value [1, 4] was 204 (162 to 257), the “change of allopurinol Ae0–24 and CLR0–24 by verinurad” value ([1]; verinurad at any dose (2.5–20 mg) + allopurinol 300 mg once daily) was “generally unchanged” and the “least-squares mean Emax (maximum per cent decrease in sUA from baseline)” value (serum urate (sUA); allopurinol 300 mg once daily alone) was 40%. For the same compound, the “least-squares mean Emax (maximum per cent decrease in sUA from baseline)” value (serum urate (sUA); allopurinol 300 mg twice daily alone) was 54% and the “least-squares mean Emax (maximum per cent decrease in sUA from baseline)” value (serum urate (sUA); allopurinol 600 mg once daily alone) was 54%.
